The values that follow come from ChEMBL document CHEMBL4038305, “Benzoxaborole Antimalarial Agents. Part 5. Lead Optimization of Novel Amide Pyrazinyloxy Benzoxaboroles and Identification of a Preclinical Candidate” (J Med Chem, 2017).

Molecules are shown by their SMILES.

The subject of data set [1] is Plasmodium berghei. In words: Antimalarial activity against Plasmodium berghei infected in Swiss Webster mouse assessed as mouse survival rate at 0.3 mg/kg administered once daily via oral gavage for 4 consecutive days beginning 1 hr after infection measured on day 4 post infection relative to control. It counts as functional. The method in brief:
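Mice given an intraperitoneal injection of P. berghei-infected erythrocytes taken from a previously infected animal. Oral dosing once daily for 4 consecutive days, starting 1 h after infection. Vehicle: polyethylene glycol 300/propylene glycol/water (weight ratio 55/25/20). Percent survival recorded daily from day 4 to day 20. Chloroquine 30 mg/kg and vehicle-only groups served as controls.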

The subject of data set [2] is Lymphocyte. The data set is described as follows: Genotoxicity in human lymphocytes at 0.5 to 355 ug/mL after 3 hrs in presence of rat liver S9 fraction by micronucleus assay. It counts as toxicity, cell-based. To be noted: s9, 3 h.
Data set [3] concerns Salmonella typhimurium. The data set is described as follows: Genotoxicity in Salmonella typhimurium TA98 assessed as number of revertants per plate at 150 ug/plate in absence of rat liver S9 fraction by Ames test (reference value: 14 +/- 6). The class given is toxicity. The settings on record: salmonella enterica subsp. enterica serovar typhimurium. (In general: In the Ames test, an excess of revertant colonies over the control signals mutagenicity.)

The subject of data set [4] is Escherichia coli. In words: Genotoxicity in Escherichia coli WP2uvrA assessed as number of revertants per plate at 5 ug/plate in presence of rat liver S9 fraction by Ames test (reference value: 42 +/- 6). The class given is toxicity.
Data set [5] deals with Lymphocyte. The data set is described as follows: Genotoxicity in human lymphocytes assessed as increase in frequency of micronucleated cells at 160 ug/mL after 3 hrs in absence of rat liver S9 fraction by micronucleus assay (reference value: 0.99%). It counts as toxicity, cell-based.
Data set [6] has as its system Plasmodium falciparum. In words: Antimalarial activity against intraerythrocytic stage of Plasmodium falciparum assessed as parasite reduction ratio at 100 times IC50 preincubated for 24 hrs followed by [3H]-hypoxanthine addition measured after 24 hrs by scintillation counting method. The class given is functional. The method in brief: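 In vitro P. falciparum parasite reduction ratio assay run at 10×, 30× and 100× IC50. Derived parameters: lag phase (time to maximal killing), PRR (parasites killed per life cycle) and PCT99.9% (time to clear 99.9% of the initial parasite population).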

Data set [7] is described as follows: AUC (0 to infinity) in Beagle dog at 5 mg/kg, po via gavage by HPLC/MS analysis. It counts as ADME, organism-based, Canis lupus familiaris. The arrangement: dose 5 mg/kg, time infinity, route oral. To be noted: in vivo.
Data set [8] deals with Lymphocyte. The data set is described as follows: Genotoxicity in human lymphocytes assessed as replication index at 40 ug/mL after 28 hrs in absence of rat liver S9 fraction by micronucleus assay relative to control. The class given is toxicity, cell-based. The method in brief:
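Human lymphocytes exposed for 3 h with or without rat liver S9, or 28 h without S9, with 1% DMSO as vehicle control. Replication index = (binucleated + 2 × multinucleated cells)/total cells. Cytotoxicity (%) = 100 − (RI treated/RI vehicle) × 100.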

The nature of data set [9]: Clearance in Sprague-Dawley rat at 5 mg/kg, iv by HPLC/MS analysis. The class given is ADME, organism-based. The settings on record: in vivo. In short, it runs like this: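 Female CD-1 mice, male SD rats and beagle dogs received 5 mg/kg either iv or by oral gavage. Vehicle was PEG 300/propylene glycol/water (55/25/20, pH 6). Blood was sampled and drug measured by HPLC-MS/MS.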

Data set [10] relates to Salmonella typhimurium. The data set is described as follows: Genotoxicity in Salmonella typhimurium TA1535 assessed as number of revertants per plate at 5000 ug/plate in absence of rat liver S9 fraction by Ames test (reference value: 10 +/- 3). The settings on record: salmonella enterica subsp. enterica serovar typhimurium. It counts as toxicity.
Data set [11] deals with Salmonella typhimurium. The data set is described as follows: Genotoxicity in Salmonella typhimurium TA98 assessed as number of revertants per plate at 500 ug/plate in absence of rat liver S9 fraction by Ames test (reference value: 14 +/- 6). To be noted: salmonella enterica subsp. enterica serovar typhimurium. The class given is toxicity.

Regarding `Cc1c(Oc2cnc(C(=O)NC(C)CO)cn2)ccc2c1B(O)OC2` (stereo unspecified), in [1], the survival at 0.3 mg/kg turned out to be 100%.

As to `Cc1c(Oc2cnc(C(=O)NCCO)cn2)ccc2c1B(O)OC2`, the Activity result in data set [2] is listed as “Non-Toxic”.

In the case of `Cc1c(Oc2cnc(C(=O)N3CC(C)(O)C3)cn2)ccc2c1B(O)OC2`, the Activity in data set [3] is recorded as 13; in data set [4] it was 37; in [5] it was 1.18%; in data set [8], 7%; in [10], 4; in [11], 10. The “log(ratio)” value in data set [6] was determined as 4.9. Further, the AUC(0-inf) (usually the area under the concentration-time curve extrapolated to infinity) in data set [7] amounted to 214 µg·h/mL. Further, in [9], the clearance (in general, the rate of elimination divided by the concentration) was 3.88 mL/min/kg.
